# Results pooled from the literature.
# Lines come from different studies, so protocols differ.
# Target: Tyrosine-protein kinase ITK/TSK (ITK, Homo sapiens, UniProt Q08881)
# Sequence (Q08881 1-620, as in one of the studies): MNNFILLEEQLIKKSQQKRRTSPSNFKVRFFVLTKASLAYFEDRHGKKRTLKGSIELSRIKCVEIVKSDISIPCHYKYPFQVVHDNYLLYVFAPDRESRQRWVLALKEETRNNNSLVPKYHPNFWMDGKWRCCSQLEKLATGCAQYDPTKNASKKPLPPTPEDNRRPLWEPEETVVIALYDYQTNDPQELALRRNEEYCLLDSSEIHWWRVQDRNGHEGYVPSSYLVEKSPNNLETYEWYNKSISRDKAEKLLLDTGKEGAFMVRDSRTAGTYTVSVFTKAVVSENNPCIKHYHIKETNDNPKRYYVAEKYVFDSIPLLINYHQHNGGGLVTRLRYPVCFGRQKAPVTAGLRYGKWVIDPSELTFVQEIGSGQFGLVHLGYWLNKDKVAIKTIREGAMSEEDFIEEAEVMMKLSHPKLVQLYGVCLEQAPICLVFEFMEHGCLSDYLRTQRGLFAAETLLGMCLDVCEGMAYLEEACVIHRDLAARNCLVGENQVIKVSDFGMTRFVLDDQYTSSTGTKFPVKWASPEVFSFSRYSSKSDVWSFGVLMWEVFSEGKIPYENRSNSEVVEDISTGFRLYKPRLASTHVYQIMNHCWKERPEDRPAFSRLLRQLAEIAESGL
SMILES,assay,setting,quantity,result
CO[C@H]1CC[C@H](CNc2ccc(S(=O)(=O)NC(=O)c3ccc(N4CCN(CC5=C(c6ccc(Cl)cc6)CC(C)(C)CC5)CC4)cc3Oc3cnc4[nH]ccc4c3)cc2[N+](=O)[O-])CC1,"cell-free assay, competition with immobilised ligand",1 µM,remaining binding,87%
COc1ccc(C(=O)Nc2sc3c(c2C(N)=O)CCCC3)cc1OC,"enzyme activity, inhibitor",0.5 µM,remaining activity,99.6%
CN(C)C1CCN(CC#Cc2nn(C3CCCC3)c3nc(NCc4ccccc4)ncc23)C1 (stereo not drawn),"enzyme activity, inhibitor, FRET",0.1 µM,inhibition,1%
O=C(NC[C@@H]1[C@H]2CN(C(=O)OCc3cc(C(F)(F)F)cc(C(F)(F)F)c3)C[C@@H]12)c1ccc2[nH]nnc2c1,"cell-free assay, competition with immobilised ligand",1 µM,remaining binding,100%
CCCS(=O)(=O)Nc1ccc(F)c(C(=O)c2c[nH]c3ncc(-c4ccc(Cl)cc4)cc23)c1F,"enzyme activity, inhibitor",1 µM,inhibition,< 10%
COc1cc2ncnc(Nc3ccc(Oc4ccccc4)cc3C)c2cc1OC,"enzyme activity, inhibitor",1 µM,inhibition,3%
COc1cccc(CNC(=O)c2nc3scc(COCc4ccc(C(=O)O)cc4)c3c(=O)[nH]2)c1,"cell-free assay, competition with immobilised ligand",1 µM,remaining binding,86.8%
Cc1ccc(Nc2nccc(N(C)c3ccc4c(C)n(C)nc4c3)n2)cc1S(N)(=O)=O,cell-free assay,0.5 µM,remaining signal,115%
Cc1cnc(NC2CCOCC2)nc1-n1cnc(C(=O)NC(CN)c2cc(F)cc(Cl)c2)c1 (stereo not drawn),"enzyme activity, inhibitor, radiometric",1 µM,remaining activity,92%
CC(C)CC(=O)N1CCc2nc(-c3ccc(Br)cc3)nc(N(C)Cc3ccccc3)c2C1,"cell-free assay, competition with immobilised ligand",0.1 µM,remaining binding,100%
CNC(=O)c1cc(Oc2ccc(NC(=O)Nc3ccc(Cl)c(C(F)(F)F)c3)cc2)ccn1,"enzyme activity, inhibitor",0.3 µM,inhibition,-10%
CS(=O)(=O)N1CCCC(NC(=O)[C@H](CCC2CCCCC2)NC(=O)c2ccc(CNc3ncnc4c3nnn4-c3ccccc3)cc2)C1 (stereo partly drawn),"cell-free assay, competition with immobilised ligand",0.1 µM,remaining binding,100%
Cc1ccc(NC(=O)c2ccc(C)c(C(F)(F)F)c2)cc1C#Cc1nn(C2CCC(O)CC2)c2ncnc(N)c12 (stereo not drawn),cell-free assay,10 µM,remaining signal,102%
CCCOc1ccc([C@H]2[C@H](C(=O)O)[C@@H](c3ccc4c(c3)OCO4)CN2CC(=O)Nc2c(CC)cccc2CC)cc1,"cell-free assay, competition with immobilised ligand",1 µM,remaining binding,96%
O=C(Nc1cnn(-c2csc(C(=O)NC3COC3)c2)c1)Nc1ccccc1Cl,"enzyme activity, inhibitor",5 µM,remaining activity,107%
CC(C)(C)c1nc2c(s1)c1nc(N)ncc1c1ccc(NS(=O)(=O)c3c(F)cccc3F)c(F)c12,"enzyme activity, inhibitor, radiometric",1 µM,remaining activity,94%
CC/C(=N\NC(=O)NCc1cccc(O)c1)c1ccc(O)c(C)c1O,"enzyme activity, inhibitor",0.1 µM,inhibition,3.3%
Cc1sc(C(=O)NC2COC2)cc1-n1cc(NC(=O)Nc2c(F)cccc2Cl)cn1,"enzyme activity, inhibitor",10 µM,remaining activity,94.4%
CC(C)(O)[C@H]1CC[C@H](Nc2ccc3ncc(-c4cccc(C(F)(F)F)c4)n3n2)CC1,"enzyme activity, inhibitor",1 µM,remaining activity,88.8%
CCN(CC)CCNC(=O)c1c(C)[nH]c(/C=C2\C(=O)Nc3ccc(F)cc32)c1C,"enzyme activity, inhibitor",0.3 µM,inhibition,48%
CC(=O)N1CCC(c2ccc(C(=O)NC(=N)N)cc2C(F)(F)F)CC1,"cell-free assay, competition with immobilised ligand",1 µM,remaining binding,100%
O=c1c2ccccc2[nH]c(=S)n1CCN1CCC(=C(c2ccc(F)cc2)c2ccc(F)cc2)CC1,"enzyme activity, inhibitor",0.5 µM,remaining activity,97.1%
O=S(=O)(NC1CCC(c2cc(F)ccc2F)(S(=O)(=O)c2ccc(Cl)cc2)CC1)C(F)(F)F (stereo not drawn),"cell-free assay, competition with immobilised ligand",1 µM,remaining binding,97%
COc1cc2c(N3CCN(C(=O)Nc4ccc(OC(C)C)cc4)CC3)ncnc2cc1OCCCN1CCCCC1,cell-free assay,0.5 µM,remaining signal,99%
COc1cc(Cl)c(C(=O)N[C@@H](CN[C@H]2CC[C@@H](N)CC2)Cc2ccc(C#N)cc2)cc1-c1ccc(CN[C@H](C)c2ccc(C)cc2)o1,"enzyme activity, inhibitor",1 µM,remaining activity,104%
O=C1NC(=O)c2cc(Nc3ccc(F)cc3)c(Nc3ccc(F)cc3)cc21,cell-free assay,0.5 µM,remaining signal,87.3%
COc1cc(C)c(Sc2cnc(NC(=O)c3ccc(N4CCN(CCCCCCCNC(=O)COc5cccc6c5C(=O)N(C5CCC(=O)NC5=O)C6=O)CC4)cc3)s2)cc1C(=O)N1CCN(C(C)=O)CC1 (stereo not drawn),binding,1 µM,inhibition,> 90%
